Our source for the MIC and IC50 values is ChEMBL document CHEMBL4354828, “Discovery of Taniborbactam (VNRX-5133): A Broad-Spectrum Serine- and Metallo-β-lactamase Inhibitor for Carbapenem-Resistant Bacterial Infections” (J Med Chem, 2020).

Values after ≈ are worked out from the molar mass of the structure shown.

For assay [1], the system named is Klebsiella pneumoniae. The assay can be described thus: Inhibition of KPC-2 in Klebsiella pneumoniae assessed as meropenem antibacterial activity at 4 ug/ml after 16 to 20 hrs by CLSI-based microbroth dilution method (Rvb >= […] ug/ml). A general note: Broth dilution looks for growth in wells or tubes with falling amounts of substance.
Assay [2] can be described thus: Inhibition of bacterial KPC-2 using imipenem as substrate preincubated for 15 mins followed by susbtrate addition and measured after 10 mins by spectrophotometric method. On the set-up: species or system Bacteria.
Assay [3] is described as follows: Inhibition of bacterial AmpC using nitrocefin as substrate preincubated for 15 mins followed by susbtrate addition and measured after 10 mins by spectrophotometric method. On the set-up: species or system Bacteria.
Assay [4] is described as follows: Inhibition of bacterial VIM-2 using nitrocefin as substrate preincubated for 15 mins followed by susbtrate addition and measured after 10 mins by spectrophotometric method. On the set-up: species or system Bacteria. In a few lines: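 Purified β-lactamase inhibition. IC50 values are the average of duplicates unless otherwise indicated.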
Assay [5] deals with Klebsiella pneumoniae. Kind of assay: Inhibition of OXA-48 in Klebsiella pneumoniae assessed as meropenem antibacterial activity at 4 ug/ml after 16 to 20 hrs by CLSI-based microbroth dilution method (Rvb >= […] ug/ml).
Assay [6] deals with Klebsiella pneumoniae. The assay can be described thus: Inhibition of VIM-4 in Klebsiella pneumoniae assessed as meropenem antibacterial activity at 4 ug/ml after 16 to 20 hrs by CLSI-based microbroth dilution method (Rvb >= […] ug/ml).
The nature of assay [7]: Inhibition of bacterial OXA-48 using nitrocefin as substrate preincubated for 15 mins followed by susbtrate addition and measured after 10 mins by spectrophotometric method. On the set-up: species or system Bacteria.
Assay [8] deals with Beta-lactamase VIM-2 (Pseudomonas aeruginosa) (UniProt Q9K2N0). Kind of assay: Inhibition of VIM-2 in Pseudomonas aeruginosa assessed as meropenem antibacterial activity at 4 ug/ml after 16 to 20 hrs by CLSI-based microbroth dilution method (Rvb >= […] ug/ml).

In general, IC50 refers to the concentration that inhibits the measured activity by half. Low readings indicate inhibition by little substance, high ones a need for much substance.

On to `NC[C@H]1CC[C@H](CC(=O)N[C@H]2Cc3cccc(C(=O)O)c3OB2O)CC1`, for which the MIC was 1 µg/mL (≈ 2.78 µM) in the assay with Klebsiella pneumoniae [1], 2 µg/mL (≈ 5.55 µM) with Klebsiella pneumoniae [5], 8 µg/mL (≈ 22.2 µM) in the assay with Klebsiella pneumoniae [6] and 4 µg/mL (≈ 11.1 µM) in assay [8]. Moreover, the IC50 in assay [2] was found to be 100 nM; in assay [3] it was 25 nM; in assay [4] it was 1600 nM; in assay [7], 1800 nM.
Consider `N=C(N)NCCN[C@H]1CC[C@H](CC(=O)N[C@H]2Cc3cccc(C(=O)O)c3OB2O)CC1`, for which the MIC in the assay on Klebsiella pneumoniae [1] is 1 µg/mL (≈ 2.32 µM); in the assay with Klebsiella pneumoniae [5] it was 2 µg/mL (≈ 4.64 µM); with Klebsiella pneumoniae [6], 0.06 µg/mL (≈ 0.139 µM); in assay [8], 0.5 µg/mL (≈ 1.16 µM). For the same molecule, the IC50 in assay [2] is 27 nM; in assay [3], 6 nM; in assay [4], 86 nM; in assay [7] it was 1590 nM.
Turning to `O=C(C[C@H]1CC[C@H](NCCO)CC1)N[C@H]1Cc2cccc(C(=O)O)c2OB1O`, the MIC was determined as 2 µg/mL (≈ 5.12 µM) in the assay on Klebsiella pneumoniae [1], 2 µg/mL (≈ 5.12 µM) with Klebsiella pneumoniae [5], 0.5 µg/mL (≈ 1.28 µM) in the assay with Klebsiella pneumoniae [6] and 4 µg/mL (≈ 10.2 µM) in assay [8]. Also, the IC50 was determined as 17 nM in assay [2], 10 nM in assay [3], 1400 nM in assay [4] and 7550 nM in assay [7].
For `NCCNc1ccc(CC(=O)N[C@H]2Cc3cccc(C(=O)O)c3OB2O)cc1`, the MIC in the assay on Klebsiella pneumoniae [1] is 1 µg/mL (≈ 2.61 µM); in the assay with Klebsiella pneumoniae [5], 1 µg/mL (≈ 2.61 µM); in the assay with Klebsiella pneumoniae [6], 8 µg/mL (≈ 20.9 µM); in assay [8], 0.5 µg/mL (≈ 1.3 µM). The 50% inhibitory concentration (IC50) in assay [2] was 22 nM; in assay [3] it was 5 nM; in assay [4], 491 nM; in assay [7] it was 288 nM.
For `NCCN[C@H]1CC[C@@H](CC(=O)N[C@H]2Cc3cccc(C(=O)O)c3OB2O)CC1`, the MIC was found to be 8 µg/mL (≈ 20.6 µM) with Klebsiella pneumoniae [1], 8 µg/mL (≈ 20.6 µM) in the assay on Klebsiella pneumoniae [5], 4 µg/mL (≈ 10.3 µM) with Klebsiella pneumoniae [6] and 0.5 µg/mL (≈ 1.28 µM) in assay [8]. Moreover, the IC50 in assay [2] is 30 nM; in assay [3] it was 35 nM; in assay [4] it was 130 nM; in assay [7], 670 nM.
For `NCC(=O)N[C@H]1CC[C@H](CC(=O)N[C@H]2Cc3cccc(C(=O)O)c3OB2O)CC1`, the MIC was 2 µg/mL (≈ 4.96 µM) in the assay on Klebsiella pneumoniae [1], 8 µg/mL (≈ 19.8 µM) in the assay on Klebsiella pneumoniae [5], 8 µg/mL (≈ 19.8 µM) in the assay on Klebsiella pneumoniae [6] and 8 µg/mL (≈ 19.8 µM) in assay [8]. The concentration for half-maximal inhibition (IC50) in assay [2] came to 34 nM; in assay [3], 6 nM; in assay [4], 594 nM; in assay [7], 355 nM.
Turning to `CS(=O)(=O)NCCN[C@H]1CC[C@H](CC(=O)N[C@H]2Cc3cccc(C(=O)O)c3OB2O)CC1`, the MIC in the assay on Klebsiella pneumoniae [1] was 4 µg/mL (≈ 8.56 µM); in the assay on Klebsiella pneumoniae [5], 8 µg/mL (≈ 17.1 µM); in the assay with Klebsiella pneumoniae [6], 8 µg/mL (≈ 17.1 µM); in assay [8], 16 µg/mL (≈ 34.2 µM). In addition, the IC50 in assay [2] is 17 nM; in assay [3], 6 nM; in assay [4], 110 nM; in assay [7], 499 nM.
In the case of `NCCCN[C@H]1CC[C@H](CC(=O)N[C@H]2Cc3cccc(C(=O)O)c3OB2O)CC1`, the MIC in the assay with Klebsiella pneumoniae [1] came to 0.5 µg/mL (≈ 1.24 µM); in the assay with Klebsiella pneumoniae [5], 8 µg/mL (≈ 19.8 µM); in the assay on Klebsiella pneumoniae [6], 4 µg/mL (≈ 9.92 µM); in assay [8] it was 0.25 µg/mL (≈ 0.62 µM). For the same molecule, the concentration for half-maximal inhibition (IC50) in assay [2] was found to be 70 nM; in assay [3], 5 nM; in assay [4] it was 82 nM; in assay [7], 664 nM.
In the case of `O=C(O)CN[C@H]1CC[C@H](CC(=O)N[C@H]2Cc3cccc(C(=O)O)c3OB2O)CC1`, the MIC in the assay on Klebsiella pneumoniae [1] worked out at 4 µg/mL (≈ 9.9 µM); in the assay with Klebsiella pneumoniae [5], 8 µg/mL (≈ 19.8 µM); in the assay with Klebsiella pneumoniae [6], 32 µg/mL (≈ 79.2 µM); in assay [8], 16 µg/mL (≈ 39.6 µM). Also, the half-inhibitory concentration (IC50) in assay [2] came to 19 nM; in assay [3], 6 nM; in assay [4], 2400 nM; in assay [7], 3140 nM.
Regarding `O=C(C[C@H]1CC[C@H](NCc2cnc[nH]2)CC1)N[C@H]1Cc2cccc(C(=O)O)c2OB1O`, the MIC with Klebsiella pneumoniae [1] stood at 1 µg/mL (≈ 2.35 µM); in the assay on Klebsiella pneumoniae [5], 8 µg/mL (≈ 18.8 µM); in the assay with Klebsiella pneumoniae [6], 8 µg/mL (≈ 18.8 µM); in assay [8], 1 µg/mL (≈ 2.35 µM). The IC50 was determined as 36 nM in assay [2], 14 nM in assay [3], 477 nM in assay [4] and 454 nM in assay [7].
As to `N[C@H]1CC[C@@H](CC(=O)N[C@H]2Cc3cccc(C(=O)O)c3OB2O)CC1`, the MIC in the assay with Klebsiella pneumoniae [1] turned out to be 2 µg/mL (≈ 5.78 µM); in the assay on Klebsiella pneumoniae [5] it was 16 µg/mL (≈ 46.2 µM); in the assay on Klebsiella pneumoniae [6], 32 µg/mL (≈ 92.4 µM); in assay [8], 32 µg/mL (≈ 92.4 µM). The half-inhibitory concentration (IC50) was 120 nM in assay [2], 5 nM in assay [3], 1670 nM in assay [4] and 18000 nM in assay [7].
Turning to `O=C(C[C@H]1CC[C@H](N2CCNCC2)CC1)N[C@H]1Cc2cccc(C(=O)O)c2OB1O`, the MIC with Klebsiella pneumoniae [1] was 4 µg/mL (≈ 9.63 µM); in the assay on Klebsiella pneumoniae [5], 16 µg/mL (≈ 38.5 µM); in the assay on Klebsiella pneumoniae [6], 32 µg/mL (≈ 77.1 µM); in assay [8], 16 µg/mL (≈ 38.5 µM). Further, the IC50 was 20 nM in assay [2], 3 nM in assay [3], 1500 nM in assay [4] and 1520 nM in assay [7].
Turning to `CNCCN[C@H]1CC[C@H](CC(=O)N[C@H]2Cc3cccc(C(=O)O)c3OB2O)CC1`, the MIC with Klebsiella pneumoniae [1] is 0.5 µg/mL (≈ 1.24 µM); in the assay on Klebsiella pneumoniae [5] it was 2 µg/mL (≈ 4.96 µM); with Klebsiella pneumoniae [6], 0.5 µg/mL (≈ 1.24 µM). The half-inhibitory concentration (IC50) was 12 nM in assay [2], 11 nM in assay [3], 2 nM in assay [4] and 579 nM in assay [7].
